Six molecules from ChEMBL document CHEMBL1141450, “Anthraquinones with quinone reductase-inducing activity and benzophenones from Morinda citrifolia (noni) roots” (J Nat Prod, 2007) can be followed below.

Each structure is given as a SMILES string. A value given as a limit tells only on which side of the number the result lay.

A short description of data set [1]: Cytotoxicity against mouse Hepa lclc7 cells at 20 ug/mL. Format: cell-based.
The subject of the next data set is Hepa lclc7. Description: Induction of mouse quinone reductase in mouse Hepa lclc7 cells assessed as concentration required to double enzyme activity. Format: cell-based. In short, it runs like this:
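Quinone reductase induction assay in Hepa 1c1c7 murine hepatoma cells (ATCC CRL-2026), with isoliquiritigenin as the positive control. CD is the concentration needed to double QR activity.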

Data set [2] is described as follows: Chemoprevention index, ratio of IC50 for mouse Hepa lclc7 cells to activity against mouse quinone reductase. Format: functional. The method, boiled down:
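Chemoprevention index is calculated as IC50 divided by CD. IC50 is the concentration giving 50% growth inhibition of Hepa 1c1c7 cells. CD is the concentration doubling quinone reductase activity in the same cells. Isoliquiritigenin is the positive control.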

A short description of data set [3]: Cytotoxicity against mouse Hepa lclc7 cells. The format is cell-based. In short, it runs like this:
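Hepa 1c1c7 murine hepatoma cells (ATCC CRL-2026) were tested in the QR induction assay format. IC50 is the concentration inhibiting cell growth by 50%.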

Take `COc1c(O)cc2c(c1O)C(=O)c1ccc(O)cc1C2=O`: the figures for the Activity result (in data set [1]; in the data set on Hepa lclc7) were “Non-toxic” and 0.009 µM, respectively.

As usually defined, the IC50 is the point on the concentration scale where inhibition reaches its midpoint. A lower IC50 goes with inhibition by little substance. With `Cc1c(O)cc2c(c1O)C(=O)c1ccccc1C2=O` [Rubiadin], the Ratio in data set [2] is given as over 9. In addition, the IC50 in data set [3] was over 74 µM. In addition, in the data set with Hepa lclc7, the Activity worked out at 8.1 µM.

For `O=C1c2ccccc2C(=O)c2cc(CO)c(O)cc21`, the Ratio in data set [2] is listed as over 83. This molecule also came in with an IC50 in data set [3] of over 78 µM. Moreover, the Activity in the data set on Hepa lclc7 stood at 0.94 µM.

With `Cc1c(O)cc2c(c1O)C(=O)c1ccc(O)cc1C2=O`, in data set [2], the Ratio worked out at 85. This molecule also gave a half-inhibitory concentration (IC50) in data set [3] of 47 µM. Moreover, in the data set on Hepa lclc7, the Activity was found to be 0.56 µM.

Regarding `O=C(/C=C/c1ccc(O)cc1)c1ccc(O)cc1O` [ISOLIQUIRITIGENIN], the Ratio in data set [2] is given as 9.2. For the same molecule, the IC50 in data set [3] amounted to 39 µM. The Activity in the data set with Hepa lclc7 is 4.3 µM.

In the case of `O=C1c2ccccc2C(=O)c2c1ccc(O)c2O` [ATHRAQUINONES A], the Ratio in data set [2] is 5.1. In data set [3], it took 62 µM to reach half-maximal inhibition (IC50). The Activity in the data set with Hepa lclc7 came out at 12 µM.
